In assay [1] the target is T1, Alpha-2C adrenergic receptor (Homo sapiens) (UniProt P18825).
T1 sequence (whole entry): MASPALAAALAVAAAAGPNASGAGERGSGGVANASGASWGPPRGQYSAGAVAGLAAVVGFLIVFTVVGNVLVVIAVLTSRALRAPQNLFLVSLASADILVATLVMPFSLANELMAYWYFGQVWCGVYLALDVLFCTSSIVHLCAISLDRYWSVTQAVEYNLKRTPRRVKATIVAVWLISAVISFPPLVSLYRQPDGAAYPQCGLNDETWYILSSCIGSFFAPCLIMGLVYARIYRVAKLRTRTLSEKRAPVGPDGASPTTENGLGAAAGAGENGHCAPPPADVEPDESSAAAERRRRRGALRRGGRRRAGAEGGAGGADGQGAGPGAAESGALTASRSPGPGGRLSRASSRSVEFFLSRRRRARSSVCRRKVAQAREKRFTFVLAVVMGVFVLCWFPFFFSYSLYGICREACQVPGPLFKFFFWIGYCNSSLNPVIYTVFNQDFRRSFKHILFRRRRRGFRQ
In words: Compound at 1 uM was tested for the inhibition of radioligand [3H]MK-912 binding to recombinant human alpha-2C adrenergic receptor. In a few lines: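 Recombinant human α2a or α2c receptors in CHO cell membranes; [3H]MK912, 60 min at 25 °C in 50 mM Tris-HCl, 150 mM NaCl, 5 mM EDTA, pH 7.4; WB4101 (10 μM) for nonspecific binding. Percent inhibition at 1 μM in duplicate; filtration, scintillation counting.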

In assay [2] the target is T2, Alpha-1B adrenergic receptor (Homo sapiens, UniProt P35368).
T2 sequence (P35368 whole entry): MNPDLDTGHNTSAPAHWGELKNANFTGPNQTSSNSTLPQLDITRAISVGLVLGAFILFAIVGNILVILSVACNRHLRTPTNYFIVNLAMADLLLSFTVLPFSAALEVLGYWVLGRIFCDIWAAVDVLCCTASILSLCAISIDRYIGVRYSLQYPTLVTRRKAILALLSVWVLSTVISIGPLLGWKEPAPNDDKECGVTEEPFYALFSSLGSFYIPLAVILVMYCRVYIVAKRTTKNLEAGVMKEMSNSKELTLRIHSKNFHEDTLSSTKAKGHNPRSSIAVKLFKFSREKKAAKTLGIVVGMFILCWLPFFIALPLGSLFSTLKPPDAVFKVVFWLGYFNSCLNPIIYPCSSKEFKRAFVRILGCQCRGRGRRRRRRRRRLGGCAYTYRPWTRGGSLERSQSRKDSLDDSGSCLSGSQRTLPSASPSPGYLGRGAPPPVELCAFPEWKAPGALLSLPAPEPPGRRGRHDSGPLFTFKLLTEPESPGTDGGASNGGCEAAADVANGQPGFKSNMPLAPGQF
Put plainly: Binding affinity towards cloned human alpha-1B adrenergic receptor was determined using [125]-HEAT as radioligand. The gist of the method:
(§1)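 Human α1a, α1b and α1d cDNAs transiently expressed in COS-1 cells (DEAE-dextran); membranes harvested 72 h post-transfection. Competition versus 50 pM [125I]HEAT (final), 0.1 pM–10 μM test compound in half-log steps, in TNE buffer pH 7.4. Membrane protein 0.1 μg (α1a, α1b) or 2.6 μg (α1d); 1 h at 25 °C. Filtration, scintillation counting; Ki = IC50/(1 + [L]/Kd). Ratios are subtype Ki over α1a Ki.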

Assay [3] addresses T3, 5-hydroxytryptamine receptor 1A (Homo sapiens) (UniProt P08908).
T3 sequence (whole entry): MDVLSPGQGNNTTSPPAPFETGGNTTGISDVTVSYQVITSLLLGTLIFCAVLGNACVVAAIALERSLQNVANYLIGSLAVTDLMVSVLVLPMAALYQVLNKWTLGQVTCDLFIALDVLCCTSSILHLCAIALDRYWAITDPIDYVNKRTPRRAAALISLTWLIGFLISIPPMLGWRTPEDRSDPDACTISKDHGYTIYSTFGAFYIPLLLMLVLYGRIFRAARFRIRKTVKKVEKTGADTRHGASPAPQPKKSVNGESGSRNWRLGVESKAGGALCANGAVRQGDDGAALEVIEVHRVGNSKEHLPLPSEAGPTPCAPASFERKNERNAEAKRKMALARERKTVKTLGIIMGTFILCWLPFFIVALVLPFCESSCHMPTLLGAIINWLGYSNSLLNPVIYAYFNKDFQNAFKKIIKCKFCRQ
In words: Compound at 1 uM was tested for the inhibition of radioligand [3H]8-OH-DPAT binding to recombinant human 5-hydroxytryptamine 1A receptor.

The target in assay [4] is 5-hydroxytryptamine receptor 7 (Homo sapiens, UniProt P34969). Put plainly: Compound at 1 uM was tested for the inhibition of radioligand [3H]LSD binding to recombinant human 5-hydroxytryptamine 7 receptor. In a few lines: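 Human 5-HT7 expressed in CHO cells; [3H]LSD, 120 min at 37 °C, pH 7.4 Tris-HCl/NaCl/EDTA; 5 μM 5-HT for nonspecific binding. Compound at 1 μM, duplicate determinations of percent inhibition; filtration, scintillation counting.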

The target in assay [5] is T4, Alpha-1D adrenergic receptor (Homo sapiens, UniProt P25100).
T4 sequence (P25100 whole entry): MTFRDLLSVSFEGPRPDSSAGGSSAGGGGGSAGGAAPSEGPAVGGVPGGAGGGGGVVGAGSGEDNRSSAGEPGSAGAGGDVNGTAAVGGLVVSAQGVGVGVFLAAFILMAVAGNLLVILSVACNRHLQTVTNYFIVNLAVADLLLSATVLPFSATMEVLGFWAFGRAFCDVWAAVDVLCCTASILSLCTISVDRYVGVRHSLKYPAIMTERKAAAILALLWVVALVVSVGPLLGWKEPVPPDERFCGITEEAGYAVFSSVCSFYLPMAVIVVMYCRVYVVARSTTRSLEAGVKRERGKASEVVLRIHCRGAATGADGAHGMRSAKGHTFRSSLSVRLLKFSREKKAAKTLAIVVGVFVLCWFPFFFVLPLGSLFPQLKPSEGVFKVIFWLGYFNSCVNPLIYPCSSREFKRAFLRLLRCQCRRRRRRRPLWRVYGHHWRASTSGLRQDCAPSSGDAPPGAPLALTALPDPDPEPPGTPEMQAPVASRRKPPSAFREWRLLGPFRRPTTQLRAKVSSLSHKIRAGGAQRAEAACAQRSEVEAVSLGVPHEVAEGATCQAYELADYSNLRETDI
In words: Binding affinity towards cloned human alpha-1D adrenergic receptor was determined using [125]-HEAT as radioligand. In a few lines: as §1

The target in assay [6] is Serotonin 1 (5-HT1) receptor (Rattus norvegicus) (UniProt P28564+P30940+P19327+P28565). In words: Compound at 1 uM was tested for the inhibition of radioligand [3H]5-HT binding to 5-hydroxytryptamine 1 receptor in rat cerebral cortex. Format: tissue-based. The gist of the method:
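Rat cerebral cortex membranes; [3H]5-HT, 10 min at 37 °C, Tris-HCl/NaCl/EDTA buffer pH 7.4; 10 μM 5-HT for nonspecific binding. Filtered, washed three to four times, scintillation counted. Percent inhibition at 1 μM test compound, in duplicate.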

In general, inhibition refers to the drop in the measured response relative to a control, in per cent. What is called Ki is the equilibrium dissociation constant of an inhibitor or competing ligand from its target.

5-hydroxytryptamine receptor 7, sequence (P34969 whole entry): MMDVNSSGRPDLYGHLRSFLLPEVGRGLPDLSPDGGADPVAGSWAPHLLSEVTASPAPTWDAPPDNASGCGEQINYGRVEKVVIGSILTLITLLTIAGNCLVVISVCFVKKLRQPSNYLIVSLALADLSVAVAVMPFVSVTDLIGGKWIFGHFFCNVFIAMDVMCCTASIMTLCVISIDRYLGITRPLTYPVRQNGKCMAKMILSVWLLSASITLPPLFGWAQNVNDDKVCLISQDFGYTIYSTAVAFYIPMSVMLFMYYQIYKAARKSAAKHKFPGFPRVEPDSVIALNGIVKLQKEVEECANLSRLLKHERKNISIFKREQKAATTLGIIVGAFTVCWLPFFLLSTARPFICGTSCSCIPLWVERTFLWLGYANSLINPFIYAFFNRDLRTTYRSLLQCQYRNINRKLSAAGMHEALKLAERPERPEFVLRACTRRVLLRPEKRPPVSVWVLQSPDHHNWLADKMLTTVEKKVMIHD

`Cc1ccc(N2C(=O)c3ccc(C(=O)NC[C@H](O)CN4CCN(c5ccccc5OC(C)C)CC4)cc3C2=O)cc1`: the inhibition in assay [1] came out at 14%; in assay [3], 92%; in assay [4], 90%; in assay [6], 64%. The Ki is more than 1650 nM in assay [2] and 54 nM in assay [5].
Regarding `CC(C)Oc1ccccc1N1CCN(C[C@@H](O)CNC(=O)c2ccc3c(c2)C(=O)N(c2cccc(F)c2)C3=O)CC1`, the inhibition in assay [1] was determined as 8%; in assay [3] it was 98%; in assay [4] it was 95%; in assay [6] it was 49%. The Ki in assay [2] was more than 2000 nM; in assay [5], 190 nM.
In the case of `CCOc1ccccc1OCCN[C@H](C)Cc1ccc(OC)c(S(N)(=O)=O)c1` [TAMSULOSIN], the inhibition in assay [1] came out at 41%; in assay [3] it was 115%; in assay [4] it was 74%; in assay [6], 62%. In addition, the Ki in assay [2] was 1.92 nM; in assay [5] it was 0.18 nM.
With `CC(C)Oc1ccccc1N1CCN(C[C@@H](O)CNC(=O)c2ccc3c(c2)C(=O)N(c2ccc(N(C)C)cc2)C3=O)CC1`, the inhibition came out at 11% in assay [1], 92% in assay [3], 95% in assay [4] and 66% in assay [6]. In addition, the Ki was more than 2000 nM in assay [2] and 52 nM in assay [5].
Consider `COc1ccc(N2C(=O)c3ccc(C(=O)NCCCN4CCN(c5ccccc5OC(C)C)CC4)cc3C2=O)cc1`, for which the inhibition in assay [1] amounted to 76%; in assay [3], 104%; in assay [4] it was 92%; in assay [6], 90%. In addition, the Ki amounted to 361 nM in assay [2] and 16 nM in assay [5].
Turning to `Cc1ccc(N2C(=O)c3ccc(C(=O)NCCCN4CCN(c5ccccc5OC(C)C)CC4)cc3C2=O)cc1`, the inhibition is 83% in assay [1], 90% in assay [3], 95% in assay [4] and 69% in assay [6]. The Ki in assay [2] was more than 2000 nM; in assay [5], 37 nM.
Consider `CC(C)Oc1ccccc1N1CCN(CCCNC(=O)c2ccc3c(c2)C(=O)N(c2cccc(F)c2)C3=O)CC1`, for which the inhibition in assay [1] is 86%; in assay [3] it was 95%; in assay [4] it was 92%; in assay [6], 88%. For the same compound, the Ki in assay [2] was found to be 482 nM; in assay [5], 22 nM.
